Key:
HsAdoMetDC = conditions: human versus T. brucei enzyme; cited from earlier work
[1] = system: T. brucei brucei Lister 427 bloodstream-form (BSF) cells; assay: T. brucei cell viability growth assay; assay type: cell-based, Trypanosoma brucei brucei
[2] = molecular target: T1, human AdoMetDC (HsAdoMetDC) (Homo sapiens, UniProt P17707); assay: RapidFire-MS end-point AdoMetDC activity assay, human enzyme; assay type: biochemical
T1 sequence (P17707 1-334): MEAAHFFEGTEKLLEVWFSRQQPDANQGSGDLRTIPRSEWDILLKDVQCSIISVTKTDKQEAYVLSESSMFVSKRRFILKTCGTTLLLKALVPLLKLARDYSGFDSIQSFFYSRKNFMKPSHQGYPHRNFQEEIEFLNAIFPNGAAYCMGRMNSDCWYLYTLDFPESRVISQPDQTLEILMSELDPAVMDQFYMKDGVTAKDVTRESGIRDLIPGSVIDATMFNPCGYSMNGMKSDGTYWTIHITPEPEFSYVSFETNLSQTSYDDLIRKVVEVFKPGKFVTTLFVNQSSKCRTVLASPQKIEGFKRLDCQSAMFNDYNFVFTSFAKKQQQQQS

[3] = system: prozyme levels in T. brucei cells; assay: Western blotting analysis of prozyme expression levels in treated cells; assay type: cell-based, Trypanosoma brucei; conditions: cells grown 24 h with 1–2 × EC50 of compound versus vehicle
Method in brief: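 Bloodstream-form T. brucei treated 24 h with test compound; DMSO vehicle as neutral control and a reference AdoMetDC inhibitor as positive control. Cells harvested, lysed and run on SDS-PAGE. Blots probed with rabbit polyclonal anti-T. brucei prozyme (1000-fold dilution, Tris-buffered saline, 5% blocker). Membrane cut by molecular-weight marker; upper section probed with rabbit anti-BiP (100,000-fold) as loading control. Prozyme compared with vehicle.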

T. brucei cells = assay: Rescue of cell growth inhibition with spermidine; assay type: cell-based, Trypanosoma brucei
[4] = In vitro metabolic stability in hepatic microsomes, human; assay type: in vitro ADME; conditions: both
[5] = In vitro metabolic stability in hepatic microsomes, mouse; assay type: in vitro ADME; conditions: male, CD-1, mouse
[6] = system: P-glycoprotein (human MDR1); assay: MDCKII-hMDR1 monolayer permeability assay; assay type: in vitro ADME; conditions: dog, MDCK-MDR1

Row | Compound | fold more potent against HsAdoMetDC (HsAdoMetDC) [fold] | EC50 fold below measured IC50 on the enzyme [1] [fold] | EC50 ([1]; Trypanosoma brucei, 48 h, read-out: T. brucei cell EC50) [nM] | IC50 [2] [nM] | Prozyme induction [3] | EC50 (T. brucei cells; Trypanosoma brucei, read-out: T. brucei cell EC50, – Spd) [nM] | rescue of cell growth inhibition by spermidine supplementation (T. brucei cells; over 100× EC50 concentrations of compound, 1 mM spermidine) | half-life at 1 μM [4] [h] | half-life at 1 μM [5] [h] | Papp A→B [6] [×10⁻⁶ cm/s]
1 | Cl.Cl.Cl.N=C(N)c1cccc(/C=N/N=C(\N)N/N=C/c2cccc(C(=N)N)c2)c1 [CGP 40215A] | 500 | – | – | – | – | – | – | – | – | –
2 | Cc1nc2c(N)ncnc2n1[C@@H]1O[C@H](CN(C)C/C=C\CN)[C@@H](O)[C@H]1O [Compound 1] | – | 100 | 1.8 | 110 | yes | 0.3 | full rescue | > 1.5 | > 1.5 | 1.1
